Screening data as filed in PubChem.
HSP90 inh: HSP90 inhibitors, primary screen, cell lysate, luminescence | Rabbit reticulocyte lysate, luciferase refolding luminescence, 3 h | inhibition, % at 5.6 µM | 290,000 tested, 0.91% active;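 active = inhibition above the screen-wide mean plus 3 SD, computed separately per campaign, cut at about 16% in these data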;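 note: 0% = DMSO wells and 100% = 60 µM geldanamycin wells; inhibitors lower the luminescence because luciferase stays unfolded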
FLuc inh counter: firefly luciferase enzyme inhibitors, primary screen, artefact control for luciferase-based inhibitor screens, biochemical, luminescence, ATPLite; 10 min; inhibition, % at 10 µM; 200,000 tested, 1.5% active; AID 1006, 2008;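 active = inhibition above about 50% when tested at 10 µM, limit read from the data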
Target sequence (P08659 whole entry, looked up): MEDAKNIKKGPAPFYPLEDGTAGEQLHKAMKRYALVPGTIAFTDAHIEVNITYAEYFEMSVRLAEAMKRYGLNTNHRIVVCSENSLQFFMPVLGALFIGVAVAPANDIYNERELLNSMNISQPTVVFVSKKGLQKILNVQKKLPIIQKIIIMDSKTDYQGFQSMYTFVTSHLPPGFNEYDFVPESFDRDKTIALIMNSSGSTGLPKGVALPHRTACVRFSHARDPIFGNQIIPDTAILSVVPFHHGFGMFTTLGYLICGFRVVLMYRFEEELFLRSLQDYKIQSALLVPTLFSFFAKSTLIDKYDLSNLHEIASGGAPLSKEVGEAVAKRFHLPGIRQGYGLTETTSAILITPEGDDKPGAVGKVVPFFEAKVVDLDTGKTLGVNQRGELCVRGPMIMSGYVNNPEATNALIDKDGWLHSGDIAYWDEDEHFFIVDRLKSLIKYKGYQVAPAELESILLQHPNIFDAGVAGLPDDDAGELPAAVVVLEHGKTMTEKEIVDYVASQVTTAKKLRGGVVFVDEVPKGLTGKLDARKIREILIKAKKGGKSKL
PPC-1+TRAIL kill: compounds killing PPC-1 cancer cells with TRAIL present, primary screen, TRAIL potentiator project, ATPLite luminescence, uHTS; AID 1443, 2008; PPC-1 cells + TRAIL, ATPLite viability luminescence; 220,000 tested, 0.41% active; cell killing (% activity), % at 4 µM or 5 µM;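 active = cell killing above 50% in the first pass at 4 µM, then a duplicate retest at 5 µM averaging 50% or more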;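 note: plate controls were cells with TRAIL plus DMSO for no effect and medium-only wells lacking cells for full effect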
FLuc act counter: FLuc activators, initial screening, artefact control for FLuc-dependent activation tests, biochemical, ATPlite luminescence | Luciferin 4-monooxygenase (Photinus pyralis), P08659 | ATPlite luciferase biochemical, 10 min; 0 = ATP-free wells, 1 = DMSO control | activation factor at 10 µM | 200,000 tested, under 10 active | AID 1027, 2008;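 active = luciferase activation factor, scaled between plate controls, of at least 2 with compound at 10 µM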
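System: cell-free luciferase reagent; medium: PBS as buffer for the ATP substrate; doses: test compounds dosed from 2 mM stocks in 100% DMSO; incubation: 10 min, room temperature; measured by: luminescence from luciferase reaction; read-out: luciferase activation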
C8 TRAIL sens: viability loss with TRAIL in NB7+C8 cells, primary screen, TRAIL sensitizer project, cell-based, ATPlite luminescence. inhibition (viability loss, TRAIL sensitization), % at 10 µM. 360,000 tested, 1% active. AID 624354, 2012;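 active = compounds causing at least 50% loss of cell viability in the single-dose screen, relative to plate controls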
* marks the source's active call; other numbers are inactive results; / = no result given. Sampled rows, rich in hits. Any-hit rate of the full collection: about 2%.

SMILES	HSP90 inh	FLuc inh counter	PPC-1+TRAIL kill	FLuc act counter	C8 TRAIL sens
Clc1ccc(-c2nnc(-c3ccccc3)o2)c(Cl)c1	7.3	86.0*	50.0	0.1	69.6*
Cc1cccnc1NC(=O)Cn1nc(-c2ccccc2)oc1=S	-3.8	-3.7	63.8*	1	25.1
C[C@@H]1CN([C@H](C)CO)S(=O)(=O)c2ccc(Br)cc2O[C@H]1CN(C)S(C)(=O)=O	/	/	/	/	5.9
CN1CCN(c2ccc(NC(=O)c3cccs3)cc2)CC1	-0.2	34.6	9.8	0.7	16.6
CCOc1ccc(C(=O)Nc2ccc3c(c2)OCCO3)cc1OC	-3.3	59.8*	30.9	0.4	36.3
Oc1ccc2ccccc2c1N=Nc1ccc(F)cc1	4.7	/	4.9	/	18.6
CN1CCCC(OC(=O)c2ccc(C(C)(C)C)cc2)C1 (stereo not drawn)	2.5	/	/	/	-1.0
Cc1ccc2oc(C(=O)Nc3nnc(C)s3)c(C)c2c1	-4.1	59.0*	37.7	0.4	44.8
CC1CCC(NC(=O)C2CCC(CNc3c(N4CCCCC4)c(=O)c3=O)CC2)CC1 (stereo not drawn)	-7.4	/	-8.6	/	-9.6
CCCCCCCCn1ccc(=N)cc1	6.6	/	31.1	/	29.7
N#Cc1c(C#N)c(SSc2c(C#N)c(C#N)c(N)n2-c2ccccc2)n(-c2ccccc2)c1N	/	/	/	/	79.0*
Cc1ccc(NC(=O)Cn2c(O)c(N=NC(=O)c3ccncc3)c3ccccc32)cc1	-4.8	3.5	-1.7	1	-3.2
Fc1cccc(-c2cc3nc4c(c(NCc5ccco5)n3n2)CCCC4)c1	-1.6	26.0	28.4	0.7	49.9
Cc1ccc(S(=O)(=O)N2CCCCC2)cc1NC(=O)Cn1cnnn1	1.0	/	-5.9	/	1.4
CC(=O)Nc1ccc2nc(-c3ccccn3)[nH]c2c1	2.2	51.1*	34.7	0.5	33.2
Fc1ccc2nc(N3CCOCC3)sc2c1	-6.2	6.8	-3.2	0.9	3.0
O=C(/C=C/c1cccc(Br)c1)NCc1ccncc1	3.1	-3.6	23.9	1	-5.5
N#CCSc1ccc(-c2nc3ccccc3[nH]2)cn1	-0.6	58.3*	32.5	0.4	18.0
COc1cccc(C(=O)Nc2ccc(C3CC3(Cl)Cl)cc2)c1 (stereo not drawn)	-2.1	57.9*	20.6	0.4	49.3*
Oc1cc(NCc2ccc(F)cc2)cc2cccnc12	/	/	/	/	54.2*
O=C(CSc1ncnc2nc[nH]c12)c1ccc(Cl)cc1	10.5	/	/	/	74.4*
Cc1ccc2cc3cc(C(=O)N4CCCCC4C)oc3nc2c1 (stereo not drawn)	1.6	55.0*	40.5	0.4	30.4
COc1ccc(-c2ccc3c(c2)S(=O)(=O)c2cccc(C(=O)NCc4ccccc4Cl)c2C3=O)cc1OC	/	/	/	/	31.6
O=C(O)CCC1OC(=O)C(O)=C1c1ccccc1 (stereo not drawn)	/	/	12.8	/	-2.6
O=C(OCc1cn([C@@H]2CN(CC3CCCCC3)[C@@H](c3ccccc3)C[C@H]2O)nn1)c1ccccc1	/	/	/	/	-2.4
SMILES	HSP90 inh	FLuc inh counter	PPC-1+TRAIL kill	FLuc act counter	C8 TRAIL sens
CCCCN(CCCC)Cc1cc(=O)oc2ccccc12	/	/	/	/	0.5
c1ccc(-c2nc3ccccc3[nH]2)nc1	5.1	46.5	22.8	0.5	18.3
NNC(=O)c1ccc(COc2ccc3ccccc3c2)o1	3.1	/	5.8	/	28.9
Cc1cc(C)c2sc(N(CCCN(C)C)C(=O)c3ccc(S(=O)(=O)N4CCc5ccccc5C4)cc3)nc2c1	/	/	/	/	91.8*
CC(=O)c1ccc(NC(=S)N2CCCC(CO)C2)cc1 (stereo not drawn)	1.7	52.2*	34.1	0.5	19.4
COc1ccc(CC(N)c2csc(NC(=O)Nc3cccc(C(F)(F)F)c3)n2)cc1 (stereo not drawn)	/	/	/	/	70.2*
Nc1ccc(Cn2ccc3c4c(N)nc(N)nc4ccc32)cc1	/	/	/	/	73.9*
O=C(Nc1ccc2nc(-c3cccs3)[nH]c2c1)c1ccco1	-2.6	61.6*	10.6	0.4	47.8
COC(=O)c1cccc(Cn2cc([N+](=O)[O-])cn2)c1	0.0	-2.9	15.4	1	/
COc1ccc(CNC(=O)COC(=O)c2cc(C)oc2C)cc1	/	/	/	/	0.4
Cc1ccc(/C(N)=N/OC(=O)C23CC4CC(CC(C4)C2)C3)cc1	0.2	9.8	25.1	0.9	88.3*
